Screening data deposited in PubChem by several laboratories.
NPY-Y2 antag = blocks the human neuropeptide Y Y2 receptor; NPY-Y2 expressing cells, antagonist mode; inhibition, % at 2.7 µM; AID 793; hit rate 0.99% among 140,000; in the data active = inhibition above about 17%;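 also: 0% = vehicle with agonist challenge and 100% = reference antagonist with challenge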
Target sequence (P49146 whole entry, looked up): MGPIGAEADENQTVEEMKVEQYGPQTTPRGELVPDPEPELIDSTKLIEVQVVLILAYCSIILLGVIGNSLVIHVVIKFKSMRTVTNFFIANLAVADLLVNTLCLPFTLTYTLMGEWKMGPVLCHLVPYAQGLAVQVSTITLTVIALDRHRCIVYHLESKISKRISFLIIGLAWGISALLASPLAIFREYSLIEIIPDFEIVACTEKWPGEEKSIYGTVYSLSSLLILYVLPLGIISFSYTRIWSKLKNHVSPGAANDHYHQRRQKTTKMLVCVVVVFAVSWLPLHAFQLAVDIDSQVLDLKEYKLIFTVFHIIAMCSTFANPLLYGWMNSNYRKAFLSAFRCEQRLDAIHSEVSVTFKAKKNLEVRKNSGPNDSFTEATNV
NPY1 pot ag = potentiators or agonists of human neuropeptide Y receptor Y1 | P25929 | NPY-Y1 expressing cells, potentiator/agonist activation | activation, % at 3.6 µM | hit rate 0.37% among 220,000 | AID 1304; in the data active = activation above about 33%, passing the limit was not always enough;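 also: cells stimulated with NPY at EC10 then isoproterenol at EC100; 0% = low agonist plus stimulus and 100% = saturating agonist plus stimulus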
PGE2 EP2 inh = blocks the human prostaglandin E2 receptor EP2. C6 glioma cells expressing human EP2, cAMP TR-FRET; cells stimulated with saturating PGE2. inhibition, % at 25 µM. hit rate 0.52% among 260,000. AID 1422;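 active = percent inhibition above 40 after rounding to a whole number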;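 also: rat C6 glioma host cells with rolipram phosphodiesterase inhibitor present; the protocol text gives 20 µM as final concentration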
NPY-Y1 antag = antagonists of human neuropeptide Y receptor Y1; P25929; HEK293-CNG Y1 cells, membrane potential fluorescence; NPY at EC95, then isoproterenol; inhibition, % at 3.6 µM; hit rate 1% among 200,000;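 active = inhibition above the campaign mean inhibition of all tested compounds plus 3 SD, cut at about 20% in these data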;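 also: 0% = DMSO wells given NPY plus isoproterenol and 100% = isoproterenol alone without NPY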
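Material: HEK293 Y1/CNG channel cell line | Also added: NPY (25 nM), isoproterenol (1 µM), Ro 20-1724 (25 µM) | Compound: One concentration, 3.6 µM, in 0.4% DMSO | Schedule: 3 h dye uptake, 1 h room-temperature compound, 45 min post-isoproterenol | Signal: Membrane-potential fluorescent dye readout | Read-out: % inhibition of NPY effect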
NPY-Y2 PAM-ag = potentiates or activates human NPY-Y2 receptor; cells expressing NPY-Y2, potentiator/agonist read-out; P49146; hit rate 0.45% among 220,000; activation, % at 3.6 µM; in the data active = activation above about 27%;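 also: cells stimulated with NPY near EC25 plus isoproterenol at EC100; 0% = vehicle plus submaximal agonist and 100% = vehicle plus saturating agonist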
EP2 modulator = modulators of human EP2 prostaglandin E2 receptor. hit rate 0.83% among 260,000. AID 940. induction, % at 25 µM. P43116. EP2-expressing cells, cAMP HTRF FRET, PGE2 co-stimulation;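 active = compounds whose cAMP rise, as percent of the full-agonist control response, exceeds 60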;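 also: rat C6 glioma line stably carrying human EP2 under a CMV promoter; the protocol text gives 20 µM as final concentration; 100% = response of wells given 1 µM PGE2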
Active calls of the source: *; · = no result given. Shown are actives, neighbours in structure and some others; about 2.8% of the full set was active somewhere.

SMILES | NPY-Y2 antag | NPY1 pot ag | PGE2 EP2 inh | NPY-Y1 antag | NPY-Y2 PAM-ag | EP2 modulator
Cc1ccc(C)c2c1cc(C)c1nnc(SCC(=O)NCCc3ccccc3)n12 | · | · | 12 | · | · | -3
CC(C)c1nc2ccccc2c2nnc(SCC(=O)Nc3nc4c(s3)CCCC4)n12 | · | · | 16 | · | · | 64*
COC(=O)c1nn(-c2ccccc2)c2nnc(Cc3ccc(C)cc3)c(=O)n12 | 1 | 0 | 6 | 3 | -2 | 15
CCN1C(=O)/C(=C\c2nc3ccccc3c(=O)n2-c2ccccc2)c2ccccc21 | 0 | -27 | 13 | 5 | -5 | 43
N#Cc1nc(-c2ccccc2Cl)oc1N1CCCCC1 | 1 | -22 | 9 | 5 | -17 | 63*
O=C(C1CCC1)N1CCc2cc(S(=O)(=O)NCC3COc4ccccc4O3)ccc21 (centres undefined) | 20* | -49 | 13 | 24* | -24 | -15
CC(C)(C)c1ccc(O)c(CN(Cc2cc(C(C)(C)C)ccc2O)C2CCCCC2)c1 | · | · | 64* | · | · | -16
COc1cc2c(cc1OC)-c1cc(=Nc3c(C)cc(C)cc3C)n(C)c(=O)n1CC2 | · | · | 6 | · | · | 67*
O=C(c1cccs1)N(Cc1ccco1)c1nc(-c2ccc(F)cc2)cs1 | 18* | 1 | 16 | 14 | 8 | 53
CCOC(=O)C1CCN(c2ncnc3c2oc2ccc(Cl)cc23)CC1 | 19* | -61 | 15 | 18 | -20 | -34
CC1(C)Cc2ccccc2-c2nnc(SCC(=O)Nc3ccc(Cl)cc3)n21 | · | · | 7 | · | · | 4
COc1ccc2cc(CN(Cc3ccccc3)Cc3nnnn3C3CCCCC3)c(=O)[nH]c2c1 | · | · | 6 | · | · | 75*
O=C(c1ccc2c(c1)C1C3CCC(C3)C1C(c1ccccc1)N2)N1CCCC1 (centres undefined) | · | · | 30 | · | · | 55
COc1ccccc1OCC(O)Cn1c(=N)n(CCN2CCOCC2)c2ccccc21 (centres undefined) | · | · | 9 | · | · | -22
O=c1ccc(C2CC2)nn1C1CCN(S(=O)(=O)c2cccc3nonc23)CC1 | · | · | · | · | · | -68
Cc1ccccc1C(=O)N1CCN(c2ccc(NC(=O)c3ccc([N+](=O)[O-])o3)cc2)CC1 | · | · | 130* | · | · | -154
O=c1[nH]c2ccc(S(=O)(=O)NCC(c3ccccc3Cl)N3CCCC3)cc2[nH]1 (centres undefined) | · | · | -1 | · | · | -21
Cc1ccccc1NC(=S)N(Cc1cccs1)C1CCCCC1 | · | 14 | 5 | 1 | 3 | 54
O=[N+]([O-])c1ccc2ncccc2c1CCc1c([N+](=O)[O-])ccc2ncccc12 | · | · | 53* | · | · | 4
COc1ccc(Br)cc1C1Nc2ccccc2C2C=CCC21 (centres undefined) | · | · | 11 | · | · | 53
COc1cc2c(cc1CNC1(c3ccc(Cl)cc3)CCC1)OCO2 | · | · | 2 | · | · | 2
Cc1ccc2c(c1)-c1c(ssc1=S)C(C)(C)N2C(=O)CSC1=NCCS1 | -6 | 14 | 8 | -7 | 24 | 45
CCCCOc1ccc(/C(O)=C2/C(=O)C(=O)N(Cc3cccnc3)C2c2ccncc2)c(C)c1 (centres undefined) | 0 | -30 | 20 | 1 | -13 | 61*
COc1ccc(CN(C)CCN2CCCCC2)cc1Cc1c(C)noc1C | · | · | 7 | · | · | 10
CCn1c(SCC(=O)N2CCCC(C)C2)nnc1-c1ccco1 (centres undefined) | · | · | 8 | · | · | 71*
SMILES | NPY-Y2 antag | NPY1 pot ag | PGE2 EP2 inh | NPY-Y1 antag | NPY-Y2 PAM-ag | EP2 modulator
CC(=O)Oc1ccc(CN2CCc3c(nc(N4CCC(C)CC4)[nH]c3=O)C2)cc1 | · | · | 5 | · | · | 6
Cc1cc(S(=O)(=O)N2CCN(c3ccccc3C)CC2)ccc1F | 13 | -22 | 16 | 8 | -12 | -22
CCOC(=O)CSc1nnc(COc2ccc(OC)cc2)n1-c1ccc(C)cc1 | · | · | 12 | · | · | 34
CC1CN(CCC(=O)Nc2ccc(F)c(F)c2)CC(C)O1 (centres undefined) | · | · | 15 | · | · | -25
COc1ccc(C(=S)N2CCN(c3ccccc3Cl)CC2)cc1OC | · | -14 | 9 | · | -12 | -27
C(=Nc1ccc2c(c1)Cc1ccccc1-2)c1ccccn1 | · | · | 11 | · | · | -21
COc1ccc(CN2C(=O)c3ccccc3C2C(=O)NC2CCCC2)c(OC)c1 (centres undefined) | -1 | 2 | 7 | 6 | 4 | -15
COC(=O)c1cn(C(=O)/C=C/c2ccc(OC)c(OC)c2)c2ccccc12 | · | -9 | 43* | 5 | -20 | -43
COC(=O)CSc1nnc(-c2ccc(O)cc2)o1 | · | · | 8 | · | · | -1
O=C(Nc1nn[nH]n1)c1ccccc1F | · | · | 14 | · | · | -14
COc1ccc(C(NC(=O)c2c(F)c(F)c(F)c(F)c2F)c2ccccc2)cc1 (centres undefined) | 6 | 63* | 30 | -4 | 35* | -8
CSc1nc(C)cc(Nc2ccc(O)c(CN3CCCCC3)c2)n1 | · | · | 45* | · | · | -1
Cc1ccc(SCCNC(=O)/C=C/c2ccc([N+](=O)[O-])cc2)cc1 | 9 | -45 | 17 | 6 | -14 | -84
CCOc1ccc2[nH]c(=O)c(C(c3nnnn3C3CCCC3)N3CCCc4ccccc43)cc2c1 (centres undefined) | · | · | 10 | · | · | 74*
Cc1cc(C(=O)Nc2nnc(-c3ccccc3Cl)s2)c(C)o1 | · | · | 13 | · | · | -37
COc1ccc(/C(O)=C/C(=O)C(=O)NNC(=O)C(O)(c2ccccc2)c2ccccc2)cc1 | 3 | 111* | 10 | -12 | 103* | 10
N#Cc1nc(COc2ccc(Br)cc2)oc1N1CCN(Cc2ccccc2)CC1 | 32* | -12 | 11 | 35* | -11 | -5
COC(=O)C1=CC(C(=O)c2cccs2)=NN(c2ccc(OC)cc2)C1C(=O)OC (centres undefined) | -1 | -2 | 10 | -2 | 17 | 63*
Cc1ccc(OCC(=O)Nc2sc3c(c2C#N)CCCCC3)cc1 | · | · | 11 | · | · | -26
CC(C)NCC(O)Cn1c2c(c3ccccc31)CCc1c-2cnn1-c1ccccc1 (centres undefined) | 1 | 50* | 21 | -6 | 43* | -30
